For orientation: EC50 means the concentration at which the effect is half-maximal. A word on the IC50: it is the midpoint of a concentration-inhibition curve.

The source of these data is publication PMC8671219 (Arthritis & Rheumatology (Hoboken, N.j.), 2021).

In test [1] the test system is human primary cell cocultures (4H, LPS, SAg, BT, MyoF, /Mphg). Put plainly: BioMAP Diversity Plus Panel. It is filed as cell-based. The note with it: multicellular human primary cell systems. The essentials:
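An external provider ran BioMAP Diversity Plus profiling with each compound at the noted concentrations, scoring multiple end points per system. The systems were venular endothelial cells (4H), PBMC plus endothelial cells with LPS, PBMC plus endothelial cells with superantigen, B cells plus PBMC (BT), lung fibroblasts (MyoF), and macrophages plus venular endothelial cells. Etanercept and tofacitinib served as comparators.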

Test [2] has as its system MRL/lpr mice. Put plainly: MRL/lpr in vivo model of SLE. More on the design: species or system mouse.
The test system of test [3] is R848 induced TNF in human whole blood. Description: Human whole blood cytokine release assay. Format: cell-based. Put shortly:
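Heparin-anticoagulated whole blood (human, mouse or rat), or PBMC derived from it, was incubated with test compound and then exposed to TLR ligand. Cytokines were measured by Meso Scale Discovery immunoassay. EC50 and Hill slope were fitted from concentration–response data, and free-drug potency was derived using measured protein binding values.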

In test [4] the test system is nuclear localization of IRF-5 in PBMCs. Description: Monocyte IRF5 nuclear localization assay. Format: cell-based, human. The note with it: 100 nM, 2 hours. Put shortly: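 Healthy-volunteer PBMCs were incubated with 100 nM test compound or none, then stimulated with R848 or SLE patient sera for 2 hours at 37°C. IRF-5 nuclear translocation was quantified by Amnis imaging cytometry.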

The test system of test [5] is human macrophages stimulated with ACPA immune complexes. Description: Macrophage ACPA-IC induced TNFα assay. The note with it: 100 nM inhibitor, 11 donors, mean ± SEM. Format: cell-based. Put shortly: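 Human macrophages from 11 donors were preincubated with 100 nM inhibitor and then stimulated with anti-citrullinated protein antibody immune complexes. TNF in supernatants was measured by immunoassay and expressed as % of DMSO-only treatment (mean ± SEM), compared by paired t-test.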

Test [6] relates to human RA fibroblast-like synoviocytes. Put plainly: Human RA-FLS assay. Format: cell-based. The note with it: 100 nM. Put shortly: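 Human RA fibroblast-like synoviocytes were incubated with 100 nM test compound or vehicle before adding 0.1 ng/ml IL-1β. IL-6, IL-8 and MMP-1 in supernatants were measured by Meso Scale Discovery assay and expressed as percent of vehicle control, separately per donor.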

Test [7] has as its system rat collagen-induced arthritis. Put plainly: Rat collagen-induced arthritis model of RA. Format: in vivo. The note with it: rat CIA; PF-06650833 3 mg/kg twice daily or tofacitinib 10 mg/kg daily, oral, 7 days; vehicle 0.786 ± 0.043; mean ± SEM, n = 10.
For test [8], the system named is human B cells primed with IFNα and stimulated with R848. Put plainly: B cell maturation assay. It is filed as cell-based. Put shortly:
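Human B cells were isolated from Leukopaks and preincubated with 100 nM test compound, then given IFNα plus R848. Supernatants were harvested at 24 h for IL-6 and at 72 h for IL-10. Values are % of control; n = 6 donors, compared by paired t-test.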

The test system of test [9] is human plasmacytoid dendritic cells. Description: Plasmacytoid DC stimulation with SLE neutrophil supernatants. Format: cell-based. The note with it: 200 nM preincubation; 24 hours; n = 5. The essentials: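 SLE patient neutrophils were induced to undergo NETosis with R837, and their supernatants were collected. Plasmacytoid DCs were FACS-sorted from the DC fraction of healthy-volunteer buffy coats. They were cultured in 40% neutrophil supernatant with or without 200 nM test compound for 24 hours. CD83 was measured by flow cytometry against isotype control; n = 5.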

For test [10], the system named is human PBMCs stimulated with SLE immune complexes. Put plainly: SLE-IC assay. It is filed as cell-based. The note with it: 100 nM, 24 hours. The essentials: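 SLE immune complexes were made by purifying IgG from plasma of an anti-RNP/anti-dsDNA-positive SLE patient and mixing it with apoptotic cells. Human PBMCs were stimulated with these complexes with or without 100 nM test compound for 24 hours. IFNα in supernatant was measured by ELISA, and RSAD2, USP18 and GBP1 by qRT-PCR as relative quantification. n = 5 donors; analysed by 2-way ANOVA.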

Test [11] relates to pristane-induced lupus in BALB/c mice. Put plainly: Pristane in vivo model of SLE. More on the design: species or system mouse.
Test [12] has as its system whole blood 21-gene IFN gene signature. Description: Interferon signature modulation in Phase 1 MAD study in healthy volunteers. It is filed as in vivo, human. The note with it: 300 mg modified-release qd. The essentials: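 In a randomized, double-blind phase I multiple-ascending-dose study, healthy volunteers received modified-release test compound 300 mg once daily (n = 7) or placebo (n = 11) for 14 days. PAXgene whole blood was drawn on day 0 before the first dose and on day 14 before the last dose. RNA was sequenced, and an equally weighted 21-gene IFN signature was scored as percent change, day 14 versus day 0.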

The test system of test [13] is C-reactive protein (CRP) levels. The note with it: healthy volunteers; modified-release 300 mg daily; day 14; cited from earlier work.
Test [14] deals with active rheumatoid arthritis. The note with it: patients with active RA and inadequate response to methotrexate; cited from earlier work.

Read-outs that look alike come from different tables or passages of the source.

On to Etanercept, for which, in test [1], the “BioMAP phenotypic profile of inflammatory readouts” value (“BioMAP phenotypic profile” for short) is “predominant activity in the myofibroblast‐ and macrophage‐containing assays”.

With `N#CN1CCCC(n2nc(-c3ccc(Oc4ccc(F)cc4F)cc3)c(C(N)=O)c2N)C1` (stereo not drawn) [PF‐06250112, reference compound], in test [2] (30 mg/kg PO qd), the “all renal histologic pathology end points other than PAS area per tuft” value is on record as “significantly reduced” and the autoantibody titers result is “significantly reduced”.

On to `CC[C@@H]1[C@H](F)C(=O)N[C@@H]1COc1nccc2cc(C(N)=O)c(OC)cc12` [PF‐06650833, 1‐{[(2S,3S,4S)‐3‐Ethyl‐4‐fluoro‐5‐oxopyrrolidin‐2‐yl]methoxy}‐7‐methoxyisoquinoline‐6‐carboxamide], for which the EC50 in test [3] (read-out: EC50 values across the preclinical assays) was 2 to 10 nM. Further, in test [3] (read-out: IC50 total, human whole blood R848 induced TNF), the IC50 came out at 8.8 nM. Also, the “nuclear localization of IRF-5 stimulated by R848” value in [4] (without compound 23.0 ± 13.0, n = 3) was determined as 6.8 ± 4.4%. The “IRF-5 nuclear localization in response to SLE patient sera” value in test [4] (without compound 38.6 ± 18.4, n = 12) was found to be 24.2 ± 13.0%. Moreover, in test [5], the “ACPA IC-induced TNF release, % of that seen with DMSO treatment alone” value was 57.5 ± 17.9%. In addition, in [6], the “IL-1-induced cytokines in RA FLS” value is on record as “did not inhibit” and the “MMP induction by IL-1β in RA FLS” value is reported as “able to block”. In addition, the “cytokine and matrix metalloproteinase (MMP) release in response to all ligands profiled” value in test [6] (RA FLS) is “substantially reduced”. In addition, in test [1], the “BioMAP phenotypic profile” value is recorded as “greatest inhibition of inflammatory readouts in assays of innate immunity”. Besides, the “paw volume on day 7” value in [7] came to 0.555 ± 0.034 mL. The activity at 0.1 µM in [8] (24 h, read-out: B cell IL-6 production, % of control) turned out to be 50 ± 16.7%. Also, the activity at 0.1 µM in test [8] (72 h, read-out: B cell IL-10 production, % of control) was determined as 41.3 ± 7.1%. The “pDC CD83 up-regulation induced by neutrophil DAMPs” value in test [9] is reported as “significantly inhibited”. Moreover, the “IFNα release from PBMCs stimulated with SLE ICs” value in test [10] (n = 5 donors) is on record as “inhibited IFNα release in all donors”. The “induction of 3 IFN-responsive genes (RSAD2, USP18, and GBP1)” value in test [10] (SLE ICs, PBMCs) is “inhibited”. The “anti-SSA IgG at week 20” value in test [11] (200mpk in chow weeks 8-20, control 7,693 ± 1,241) is 2,726 ± 494 units/ml. Also, the “anti-RNP IgG at week 20” value in test [11] (200mpk in chow weeks 8-20, control 18,127 ± 7,902) is recorded as 3,730 ± 2,861 units/ml. In addition, the “mean PAS area per tuft” value in test [11] (kidney, week 20, pristane alone 1,252 ± 45, n = 8) is 1,045 ± 47 μm^2. Also, in [2] (200mg/kg in chow, 12-13 weeks), the “C3 and IgG deposition by immunohistochemistry” value is listed as “significantly reduced”; the anti-SSA result is “trends toward reductions”; the anti-dsDNA entry is given as “trends toward reductions”; the “anti-histone IgG” value is recorded as “significantly reduced”. Moreover, in test [2] (200mg/kg in chow, 12-13 weeks), the glomerular nephropathy result was “significantly reduced”, the “glomerular nuclear area by image analysis” value was “significantly reduced”, the “glomerular tuft area by image analysis” value was “significantly reduced” and the histologic kidney inflammation result was “significantly reduced”. Besides, in [2] (200mg/kg in chow, 12-13 weeks), the lymphadenopathy result is listed as “significantly reduced”, the splenomegaly entry is “trends toward reductions” and the tubular injury entry is listed as “trends toward reductions”. In addition, the “subjects with negative change of IFN gene score between day 0 and day 14” value in test [12] is 6 of 7. Moreover, the “reduction of IFN gene signature, median percent change day 14 vs day 0” value in [12] (14 days, n = 7, placebo +9.1%) was found to be 28.8%. Besides, in test [12] (day 14), the “difference in IFN gene signature change vs placebo” value is recorded as −37.9%. In addition, in test [13], the CRP levels result is listed as “statistically significant reductions”. The “disease activity in phase II study” value in test [14] was “significant effects on disease activity”.

Turning to `C[C@@H]1CCN(C(=O)CC#N)C[C@@H]1N(C)c1ncnc2[nH]ccc12` [tofacitinib, reference compound], in test [1], the “BioMAP phenotypic profile” value was “no impact on assays of innate immunity”. For the same molecule, the “paw volume on day 7” value in test [7] is 0.371 ± 0.044 mL.
